In ChEMBL document CHEMBL4368903, “Identification of GSK3186899/DDD853651 as a Preclinical Development Candidate for the Treatment of Visceral Leishmaniasis” (J Med Chem, 2019):
In brackets after ≈: the same amount, converted by molar mass.

Tests used:
[1] = Solubility of compound in fasted simulated intestinal fluid at 1 mg after 4 hrs by HPLC-UV analysis; assay type: physicochemical; settings: for solubility at 4 h: fasted simulated intestinal fluid
Method in brief: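 1 mg solid shaken in 1 mL FaSSIF (3 mM sodium taurocholate, 0.75 mM lecithin, phosphate buffer pH 6.5) at 900 rpm for 4 h at room temperature, then filtered. Supernatant quantified by HPLC-UV against single-point DMSO calibration. Range 1–1000 μg/mL.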

Leishmania donovani [2] = assay: Antileishmanial activity against Leishmania donovani […] in human THP1 cells by intramacrophage assay; assay type: functional, organism-based; settings: for EC50: Leishmania donovani, THP-1
[3] = Dissociation constant, pKa of the compound by UV-spectroscopy; assay type: physicochemical
Method in brief: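 Sirius T3 acid–base titration with UV read-out: 5 μL of 10 mM sample, absorbance over 54 pH values in about 5 min. Methanol cosolvent with Yasuda–Shedlovsky extrapolation used when precipitation occurred.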

[4] = Kinetic aqueous solubility of the compound in phosphate buffer at pH 7.4 by CLND assay; assay type: physicochemical; settings: for solubility kinetic: phosphate buffer, read-out: Kinetic_solubility
Method in brief: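 From 10 mM DMSO stock diluted 1:20 into pH 7.4 PBS, equilibrated 1 h at RT, filtered. Filtrate quantified by calibrated flow-injection CLND. Dynamic range 1–500 μM.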

[5] = Lipophilicity, log D of the compound at pH 7.4 assessed as chromatographic hydrophobicity index; assay type: physicochemical; settings: buffer
Method in brief: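 Reversed-phase C18 HPLC with fast acetonitrile gradient. CHI taken from gradient retention time via a calibration line of standards. ChromLogD = 0.0857 × CHI − 2.00.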

Leishmania donovani [6] = assay: Antileishmanial activity against Leishmania donovani axenic amastigote; assay type: functional, organism-based
[7] = Fraction unbound in CD1 mouse plasma at 10 ug/ml after 15 mins by UPLC-MS/MS analysis; assay type: ADME, cell-free
Leishmania donovani [8] = assay: Antileishmanial activity against Leishmania donovani LV9 amastigotes infected in BALB/c mouse assessed as suppression of parasite load within liver at 50 mg/kg, po administered bid for 10 days relative to control; assay type: functional
Method in brief: (§1)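 Female BALB/c mice, 5 per group, infected i.v. with about 2×10^7 L. donovani LV9 amastigotes harvested from infected hamster spleen. Oral dosing starts day 7 post-infection, in 0.5% HPMC/0.4% Tween 80/0.5% benzyl alcohol, or 10% DMSO/60% PEG400/30% water for the 5-day 50 mg/kg regimen. Dosing solutions made fresh daily. Killed day 14 (5-day) or 19 (10-day). Liver smears give LDU (amastigotes/500 nucleated cells × organ weight). Mean LDU compared with vehicle control gives % suppression.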

Leishmania donovani [9] = assay: Antileishmanial activity against Leishmania donovani LV9 amastigotes infected in BALB/c mouse assessed as suppression of parasite load within liver at 25 mg/kg, po administered bid for 10 days relative to control; assay type: functional; method in brief: as §1
THP-1 = assay: Cytotoxicity against human THP1 cells; assay type: cell-based
[10] = Mean AUClast in Sprague-Dawley rat at 300 mg/kg, po measured up to 24 hrs by UPLC-MS/MS analysis; assay type: ADME, organism-based; set-up: dose 300 mg/kg, time < 24 hr, route oral; settings: in vivo
Method in brief: (§2)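 Male Sprague–Dawley rats (n=3) given oral gavage as 1% methylcellulose suspension at 10, 100 or 300 mg/kg. Tail-vein blood at 0.25–24 h into K-EDTA, diluted in 0.1N Hepes and stored at −20 °C. Protein precipitation, then LC-MS/MS (range 2.90–2860 ng/mL). AUC0–t by linear up-log down trapezoidal rule.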

[11] = Mean AUClast in Sprague-Dawley rat at 100 mg/kg, po measured up to 24 hrs by UPLC-MS/MS analysis; assay type: ADME, organism-based; set-up: dose 100 mg/kg, time < 24 hr, route oral; settings: in vivo; method in brief: as §2
[12] = Fraction unbound in human plasma at 10 ug/ml after 15 mins by UPLC-MS/MS analysis; assay type: ADME, cell-free
[13] = Intrinsic clearance in CD1 mouse liver microsomes at 0.5 uM after 3 to 30 mins in presence of NADPH by UPLC-MS/MS analysis; assay type: ADME, Microsome
Method in brief: (§3)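 0.5 μM compound with female CD1 mouse or human liver microsomes, started with excess NADPH in 50 mM potassium phosphate pH 7.4. Aliquots at 0, 3, 6, 9, 15 and 30 min quenched in acetonitrile with internal standard. UPLC-MS/MS; rate constant from exponential decay of compound/IS ratio. Verapamil as positive control.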

[14] = Mean AUClast in Sprague-Dawley rat at 10 mg/kg, po measured up to 24 hrs by UPLC-MS/MS analysis; assay type: ADME, organism-based; set-up: dose 10 mg/kg, time < 24 hr, route oral; settings: in vivo; method in brief: as §2
Leishmania donovani [15] = assay: Antileishmanial activity against Leishmania donovani LV9 amastigotes infected in BALB/c mouse assessed as suppression of parasite load within liver at 10 mg/kg, po administered bid for 10 days relative to control; assay type: functional; method in brief: as §1
Leishmania donovani [16] = assay: Antileishmanial activity against Leishmania donovani LV9 amastigotes infected in BALB/c mouse assessed as suppression of parasite load within liver at 100 mg/kg, po administered bid for 5 days relative to control; assay type: functional; method in brief: as §1
[17] = Intrinsic clearance in human liver microsomes at 0.5 uM after 3 to 30 mins in presence of NADPH by UPLC-MS/MS analysis; assay type: ADME, Microsome; method in brief: as §3
HepG2 = assay: Cytotoxicity against human HepG2 cells; assay type: cell-based
[18] = Cmax in BALB/c mouse at 10 mg/kg, po measured up to 24 hrs by UPLC-MS/MS analysis; assay type: ADME, organism-based; set-up: dose 10 mg/kg, route oral; settings: in vivo
Method in brief: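 Single oral dose to female Balb/c mice (n=3) in 10% DMSO/60% PEG400/30% water. Blood sampled at 0.08–24 h and mixed with two volumes of water. Compound quantified by UPLC-MS/MS. Parameters taken from the mean blood concentration–time curve.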

[19] = Permeability of the compound by artificial membrane permeability assay; assay type: ADME; settings: PAMPA; read-out: permeability
[20] = Blood clearance in BALB/c mouse at 10 mg/kg, […] measured up to 24 hrs by UPLC-MS/MS analysis; assay type: ADME, organism-based; settings: whole blood
[21] = Volume of distribution at steady state in BALB/c mouse at 10 mg/kg, po measured up to 24 hrs by UPLC-MS/MS analysis; assay type: ADME, organism-based; settings: in vivo
Method in brief: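 Female Balb/c mice (n = 3) were dosed in 10% (v/v) DMSO, 60% PEG 400 and 30% deionized water. Compound in blood was quantified by UPLC-MS/MS, and parameters were derived from the mean blood concentration–time curve.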

[22] = AUClast in BALB/c mouse at 10 mg/kg, po measured up to 24 hrs by UPLC-MS/MS analysis; assay type: ADME, organism-based; set-up: time < 24 hr, dose 10 mg/kg, route oral; settings: in vivo
Method in brief: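 Female Balb/c mice (n=3) dosed orally in 10% (v/v) DMSO, 60% PEG 400, 30% deionized water. AUC0–last (to last measurement) derived from the mean blood concentration–time curve.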

[23] = Oral bioavailability in BALB/c mouse at 10 mg/kg measured up to 24 hrs by UPLC-MS/MS analysis; assay type: ADME, organism-based; settings: in vivo
Leishmania donovani [24] = assay: Antileishmanial activity against Leishmania donovani LV9 amastigotes infected in BALB/c mouse assessed as suppression of parasite load within liver at 50 mg/kg, po administered bid for 5 days relative to control; assay type: functional; method in brief: as §1

## O=S(=O)(CCC(F)(F)F)N[C@H]1CC[C@H](Nc2ncc3c(N4CCOCC4)n[nH]c3n2)CC1
[1]
  solubility at 4 h: 7 µg/mL (≈ 14.7 µM)
Leishmania donovani [2]
  EC50: 3.16 µM
[3]
  pKa: 3.7
[4]
  solubility kinetic: 259 µM (≈ 124 µg/mL)
[5]
  chromatographic logD: 3

## CC(C)CC(=O)c1sc(NC2CCCCC2)nc1N
Leishmania donovani [6]
  EC50: 50.1 µM

## COc1nc(N[C@H]2CC[C@H](NS(=O)(=O)CC3CCCO3)CC2)nc2[nH]nc(N3CCOCC3)c12 (stereo in doubt; 34)
[1]
  solubility at 4 h: 283 µg/mL (≈ 571 µM)
Leishmania donovani [2]
  pEC50: 5.4
[4]
  solubility kinetic: 412 µM (≈ 204 µg/mL)

## CC(C)CS(=O)(=O)N[C@H]1CC[C@H](Nc2ncc3c(N4CCOCC4)n[nH]c3n2)CC1
[7]
  fraction unbound at 0.25 h, 10 ug/ml: 0.37
[1]
  solubility at 4 h: 9 µg/mL (≈ 20.6 µM)
Leishmania donovani [8]
  Activity: 97%
Leishmania donovani [2]
  EC50: 0.501 µM
Leishmania donovani [9]
  Activity: 74%
THP-1
  EC50: > 50.1 µM
[10]
  AUC(0-t) at 24 h: 2380 ng·h/mL
[11]
  AUC(0-t) at 24 h: 2960 ng·h/mL
[12]
  fraction unbound at 0.25 h, 10 ug/ml: 0.33
[13]
  CLH: 0.9 mL/min/g
[14]
  AUC(0-t) at 24 h: 162 ng·h/mL
[4]
  solubility kinetic: 328 µM (≈ 144 µg/mL)
Leishmania donovani [15]
  Activity: 36%
Leishmania donovani [16]
  Activity: 94%
[17]
  CLH: 1.8 mL/min/g
HepG2
  EC50: > 100 µM

## COc1nc(N[C@H]2CC[C@H](NS(=O)(=O)CC3CCCO3)CC2)nc2[nH]nc(N3CCOCC3)c12 (stereo in doubt; 35)
[1]; in vivo, 4 h
  solubility: 208 µg/mL (≈ 420 µM)
Leishmania donovani [2]
  EC50: 6.31 µM
[4]; buffer
  Kinetic_solubility: 421 µM

## O=S(=O)(CCC(F)(F)F)N[C@H]1CC[C@H](Nc2ncc3c(-c4ccccn4)n[nH]c3n2)CC1
[7]
  fraction unbound at 0.25 h, 10 ug/ml: 0.13
[1]
  solubility at 4 h: < 1 µg/mL
[18]
  Cmax: 1910 ng/mL
Leishmania donovani [2]
  EC50: 0.501 µM
THP-1
  EC50: 50.1 µM
[19]
  Papp: 44 ×10⁻⁶ cm/s
[20]
  CL/F: 4 mL/min/kg
[12]
  fraction unbound at 0.25 h, 10 ug/ml: 0.08
[13]
  CLH: 0.6 mL/min/g
[3]
  pKa: 3.2
[4]
  solubility kinetic: 8 µM (≈ 3.76 µg/mL)
[21]
  Vdss: 0.9 L/kg
[22]
  AUC(0-t) at 24 h: 17400 ng·h/mL
[23]
  bioavailability: 44%
Leishmania donovani [24]
  Activity: 85%
[17]
  CLH: < 0.5 mL/min/g
HepG2
  EC50: > 100 µM

## C[C@@H]1CN(c2n[nH]c3nc(N[C@H]4CC[C@H](NS(=O)(=O)CCC(F)(F)F)CC4)ncc23)CCO1
[1]
  solubility at 4 h: 23 µg/mL (≈ 46.8 µM)
Leishmania donovani [2]
  EC50: 5.01 µM
[4]
  solubility kinetic: 52 µM (≈ 25.6 µg/mL)

## CC1COCCN1c1n[nH]c2nc(N[C@H]3CC[C@H](NS(=O)(=O)CCC(F)(F)F)CC3)ncc12 (stereo in doubt; 36)
[1]
  solubility at 4 h: 88 µg/mL (≈ 179 µM)
Leishmania donovani [2]
  pEC50: 5.6
[4]
  solubility kinetic: ≥ 310 µM
